B1: tRNA (parent)
chain: GUUCCGUUGGCGUAAUGGUAACGCGUCUCCCUCCUAAGGAGAAGACUGCGGGUUCGAGUCCCGUACGGAACG

Variants of: B1
Assay: yeast fitness, log relative to wild type (ln ratio); higher = fitter; tRNA-Arg(CCU), competitive growth, 37 C, 1 M NaCl
Outline: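 Fitness is the natural log of a genotype's generation count divided by that of the wild type. A combinatorial library of tRNA-Arg(CCU) variants sat on a HIS3 centromeric plasmid in BY4742 lacking the chromosomal gene, from two independent transformations. Pools grew 4 generations in SC-HIS at 30 °C, then ~6.5 generations (~26.5 h) in SC-HIS 1M NaCl at 37 °C, with three outputs per input. Generations came from OD-scaled log2 output/input frequency, inverse-variance weighted across replicates, with variants counted by 125 bp paired-end Illumina sequencing.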

Variant | yeast fitness (ln)
GUUCCUUUGGCGUAAUGGUAACGCGUUUCCCUCCUAAGGAGACGACUGCGGGUUCGAGUCCCGUAUGGGAUG [G6U C27U A43C C66U A69G C71U] | -0.395
GCUCCUUUGGCGUAAUGGUAACGCGUCUCCCUCCUAAGGAGAAGAUUGCGGGUUCGAGUCCCGUACGGAUCG [U2C G6U C46U A70U] | -0.0445
ACUCCAUUGGCGUAAUGGUAACGCGUCUCCCUCCUAAGGAGACGACUGCGGGUUCGAGUCCCGUAUGGAUCG [G1A U2C G6A A43C C66U A70U] | -0.083
GUUCCAUUGGCGUAAUGGUAACGCGUUUCCCUCCUAAGGAGAAGAUUGCGGGUUCGAGUCCCGUAUGGAACG [G6A C27U C46U C66U] | -0.0122
ACUCCGUUGGCGUAAUGGUAACGCGUUUCCCUCCUAAGGAGACGAUUGCGGGUUCGAGUCCCGUACGGAUCG [G1A U2C C27U A43C C46U A70U] | -0.072
AUUCCUUUGGCGUAAUGGUAACGCGUCUCCCUCCUAAGGAGAAGAUUGCGGGUUCGAGUCCCGUACGGAGUG [G1A G6U C46U A70G C71U] | -0.227
GGUCCUUUGGCGUAAUGGUAACGCGUCUCCCUCCUAAGGAGAAGACUGCGGGUUCGAGUCCCGUAAGGAGUG [U2G G6U C66A A70G C71U] | -0.249
GGUCCAUUGGCGUAAUGGUAACGCGUCUCCCUCCUAAGGAGAAGACUGCGGGUUCGAGUCCCGUACGGAACG [U2G G6A] | -0.00406
GUUCCGUUGGCGUAAUGGUAACGCGUCUCCCUCCUAAGGAGAAGAUUGCGGGUUCGAGUCCCGUAAGGGUUG [C46U C66A A69G A70U C71U] | -0.282
AGUCCAUUGGCGUAAUGGUAACGCGUCUCCCUCCUAAGGAGAAGACUGCGGGUUCGAGUCCCGUACGGGUCG [G1A U2G G6A A69G A70U] | -0.153
AUUCCUUUGGCGUAAUGGUAACGCGUUUCCCUCCUAAGGAGAAGAUUGCGGGUUCGAGUCCCGUAAGGAUUG [G1A G6U C27U C46U C66A A70U C71U] | -0.415
GCUCCUUUGGCGUAAUGGUAACGCGUCUCCCUCCUAAGGAGAAGAUUGCGGGUUCGAGUCCCGUAAGGAACG [U2C G6U C46U C66A] | -0.0276
GUUCCUUUGGCGUAAUGGUAACGCGUUUCCCUCCUAAGGAGACGAUUGCGGGUUCGAGUCCCGUACGGGUUG [G6U C27U A43C C46U A69G A70U C71U] | -0.45
GGUCCUUUGGCGUAAUGGUAACGCGUUUCCCUCCUAAGGAGACGACUGCGGGUUCGAGUCCCGUAUGGGUUG [U2G G6U C27U A43C C66U A69G A70U C71U] | -0.411
AUUCCUUUGGCGUAAUGGUAACGCGUUUCCCUCCUAAGGAGAAGAUUGCGGGUUCGAGUCCCGUAAGGAGUG [G1A G6U C27U C46U C66A A70G C71U] | -0.23
GCUCCGUUGGCGUAAUGGUAACGCGUUUCCCUCCUAAGGAGACGACUGCGGGUUCGAGUCCCGUAUGGAACG [U2C C27U A43C C66U] | -0.15
AGUCCGUUGGCGUAAUGGUAACGCGUCUCCCUCCUAAGGAGACGACUGCGGGUUCGAGUCCCGUAUGGAACG [G1A U2G A43C C66U] | -0.246
GUUCCUUUGGCGUAAUGGUAACGCGUUUCCCUCCUAAGGAGACGACUGCGGGUUCGAGUCCCGUAUGGAUUG [G6U C27U A43C C66U A70U C71U] | -0.372
AUUCCAUUGGCGUAAUGGUAACGCGUUUCCCUCCUAAGGAGACGACUGCGGGUUCGAGUCCCGUACGGGGUG [G1A G6A C27U A43C A69G A70G C71U] | -0.33

Variant | yeast fitness (ln)
GCUCCUUUGGCGUAAUGGUAACGCGUUUCCCUCCUAAGGAGACGACUGCGGGUUCGAGUCCCGUAAGGAUUG [U2C G6U C27U A43C C66A A70U C71U] | -0.272
AGUCCUUUGGCGUAAUGGUAACGCGUUUCCCUCCUAAGGAGACGACUGCGGGUUCGAGUCCCGUAUGGAAUG [G1A U2G G6U C27U A43C C66U C71U] | -0.518
GUUCCAUUGGCGUAAUGGUAACGCGUUUCCCUCCUAAGGAGACGACUGCGGGUUCGAGUCCCGUACGGAUCG [G6A C27U A43C A70U] | -0.263
ACUCCUUUGGCGUAAUGGUAACGCGUUUCCCUCCUAAGGAGAAGAUUGCGGGUUCGAGUCCCGUAUGGGGUG [G1A U2C G6U C27U C46U C66U A69G A70G C71U] | -0.699
AUUCCAUUGGCGUAAUGGUAACGCGUCUCCCUCCUAAGGAGAAGACUGCGGGUUCGAGUCCCGUAUGGGGUG [G1A G6A C66U A69G A70G C71U] | -0.145
GUUCCGUUGGCGUAAUGGUAACGCGUUUCCCUCCUAAGGAGAAGACUGCGGGUUCGAGUCCCGUAAGGAACG [C27U C66A] | -0.0595
GGUCCGUUGGCGUAAUGGUAACGCGUUUCCCUCCUAAGGAGACGAUUGCGGGUUCGAGUCCCGUACGGAAUG [U2G C27U A43C C46U C71U] | -0.0621
ACUCCAUUGGCGUAAUGGUAACGCGUCUCCCUCCUAAGGAGAAGACUGCGGGUUCGAGUCCCGUACGGGGUG [G1A U2C G6A A69G A70G C71U] | -0.187
GCUCCGUUGGCGUAAUGGUAACGCGUUUCCCUCCUAAGGAGAAGACUGCGGGUUCGAGUCCCGUAUGGAUCG [U2C C27U C66U A70U] | -0.113
AGUCCAUUGGCGUAAUGGUAACGCGUUUCCCUCCUAAGGAGACGACUGCGGGUUCGAGUCCCGUAUGGAGUG [G1A U2G G6A C27U A43C C66U A70G C71U] | -0.479
GGUCCUUUGGCGUAAUGGUAACGCGUUUCCCUCCUAAGGAGAAGACUGCGGGUUCGAGUCCCGUAUGGAGCG [U2G G6U C27U C66U A70G] | -0.207
AUUCCGUUGGCGUAAUGGUAACGCGUUUCCCUCCUAAGGAGAAGAUUGCGGGUUCGAGUCCCGUAUGGAAUG [G1A C27U C46U C66U C71U] | -0.454
AGUCCUUUGGCGUAAUGGUAACGCGUCUCCCUCCUAAGGAGACGACUGCGGGUUCGAGUCCCGUAUGGAGUG [G1A U2G G6U A43C C66U A70G C71U] | -0.419
GGUCCUUUGGCGUAAUGGUAACGCGUCUCCCUCCUAAGGAGACGAUUGCGGGUUCGAGUCCCGUAUGGGGUG [U2G G6U A43C C46U C66U A69G A70G C71U] | -0.348
AGUCCAUUGGCGUAAUGGUAACGCGUCUCCCUCCUAAGGAGAAGAUUGCGGGUUCGAGUCCCGUAUGGGUCG [G1A U2G G6A C46U C66U A69G A70U] | -0.383
GCUCCGUUGGCGUAAUGGUAACGCGUCUCCCUCCUAAGGAGAAGACUGCGGGUUCGAGUCCCGUACGGGUUG [U2C A69G A70U C71U] | -0.199
ACUCCUUUGGCGUAAUGGUAACGCGUCUCCCUCCUAAGGAGACGAUUGCGGGUUCGAGUCCCGUACGGAUCG [G1A U2C G6U A43C C46U A70U] | -0.0463
ACUCCAUUGGCGUAAUGGUAACGCGUCUCCCUCCUAAGGAGAAGAUUGCGGGUUCGAGUCCCGUAUGGAAUG [G1A U2C G6A C46U C66U C71U] | -0.0596
GGUCCGUUGGCGUAAUGGUAACGCGUUUCCCUCCUAAGGAGAAGAUUGCGGGUUCGAGUCCCGUAAGGGUUG [U2G C27U C46U C66A A69G A70U C71U] | -0.383
